High-throughput results as filed in PubChem.
Hits are enriched below; roughly 0.073% of the tested compounds scored in any of these assays.
Pf gamet viab: late stage P. falciparum gametocyte viability inhibitors, primary screen, ATP luminescence, HTS. AID 743093, 2013. P. falciparum stage V gametocytes, 24 h. 150,000 compounds, 0.065% hits. inhibition, % at 10.9 µM;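 active means inhibition above the mean plus 3 SD of compounds within the control limits, set per campaign, cut at about 38% in these data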;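 further: 0% = DMSO wells and 100% = medium only without gametocytes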
Calb biofilm kill: clotrimazole potentiators killing C. albicans biofilm, primary screen, 4-compound mixtures | C. albicans biofilm persisters + clotrimazole, fluorescence viability; primary screen in compound mixtures of four per well | inhibition, % at 7.6 µM | 120,000 compounds, 0.02% hits;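 active means inhibition above 30.3% in the primary screen of four-compound pools, then above 30% when the compound was retested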;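 further: compounds exposed to preformed 24 h biofilms for 48 h; 0% = untreated biofilm control and 100% = clotrimazole plus chlorhexidine kill blank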
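Assay system: C. albicans biofilms / Medium: RPMI/MOPS medium, pH 7.0 / Schedule: biofilm formation 24 h, compound exposure 48 h, 37 °C / Measured by: Alamar Blue fluorescence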
The depositor's hits bear a star; nt = no result given.

SMILES | Pf gamet viab | Calb biofilm kill
Cc1ccc2ccc(C(Nc3cccc(C(F)(F)F)c3)c3cccnc3)c(O)c2n1 (stereo not given) | 39* | 2
COc1ccc(Cl)cc1C(=O)CSc1nnnn1C1CCCCC1 | 43* | nt
CN(C)S(=O)(=O)n1cnc([C@@H]2[C@@H]3C(=O)OC[C@@H]3C[C@]23N=CN(Cc2ccccc2)C3=O)c1 | 14 | nt
Cc1cc(SCC(=O)N/N=C/c2ccc(O)c(O)c2O)c(C)cc1Br | 39* | nt
O=[N+]([O-])c1ccc(O)c2ncccc12 | nt | 32*
Cc1nn(-c2ccccc2)c2nc(-c3ccncc3)cc(C(=O)NCc3ccco3)c12 | 56* | nt
CCCc1cc(=O)[nH]c(SCC(=O)N2CCN(S(=O)(=O)c3ccccc3)CC2)n1 | -15 | 5
CC(C)c1ccc(-n2c(-c3ccccc3)c[n+]3c2CCc2ccccc2-3)cc1 | -24 | 35*
O=C(Nc1ncc(Cc2ccccc2)s1)C1=NCCN1 | 38* | 16
Cc1ccc(Cc2cnc(NC(=O)C3=NCCN3)s2)cc1 | 4 | 9
COc1ccc(NC(=O)CN(C)CC(=O)Nc2ccc3c(c2)CCC3)cc1 | -4 | 8
COCC(=O)N1CCN(c2nc3ccccc3o2)CC1 | -19 | -3
CCOC(=O)c1nc2sc3c(c2c(=O)n1C(C)C(=O)OCC)CCCC3 (stereo not given) | -6 | 5
CCCSc1nc2c(=O)[nH][nH]c(=O)c2n1Cc1ccccc1 | nt | 8
CCn1nnnc1SCC(=O)c1cc(Cl)ccc1OC | 12 | 24
CCOc1ccc(S(=O)(=O)N2CCCC2)cc1 | 40* | nt
Cc1cc(F)ccc1NCC(=O)Nc1ccc(Br)cc1C | 1 | 18
CCOC(=O)[C@H]1[C@H]2COc3cc(OC)ccc3[C@@H]2N2C(=O)c3ccc(C)cc3NC(=O)[C@@]12C | 39* | nt
Cc1ccc(-n2[nH]c3c4c(ccc3c2=O)C(=O)c2ccccc2C4=O)cc1 | 61* | 10
CC(OC(=O)c1ccc(F)cc1)C(=O)Nc1nc(-c2cccc([N+](=O)[O-])c2)cs1 (stereo not given) | -11 | 9
COc1cc(/C=N/NC(=O)CSc2cc(C)c(Br)cc2C)ccc1O | 15 | nt
O=C(COC(=O)Cc1ccccc1F)Nc1ccc(F)cc1F | nt | 4
COc1ccc(NC(=O)c2ccc(COc3ccc(C)cc3)o2)cc1 | 10 | 5
CCOC(=O)[C@H]1[C@H]2COc3cc(OC)ccc3[C@@H]2N2C(=O)c3cc(C)ccc3NC(=O)[C@@]12C | -14 | nt
CCCNC(=O)c1nnsc1S(=O)c1ccc(Cl)cc1 (stereo not given) | -35 | 13
SMILES | Pf gamet viab | Calb biofilm kill
COc1cc(-c2noc(C)c2C(=O)NCCc2ccccc2)cc(OC)c1OC | 0 | nt
CC1=CC=CC2=NC(=O)CC(C)(C(=O)O)N12 (stereo not given) | -13 | 17
C/C(CCS(=O)(=O)c1ccccc1)=N/O | 38* | 16
O=[N+]([O-])c1ccc(O)c2cccnc12 | -64 | 8
Cc1ccccc1Nc1nc(N)nc(CN2CCN(C(=O)c3ccccc3)CC2)n1 | 7 | 12
Cc1ccccc1OCC(=O)OCC(=O)NCc1cccs1 | nt | 9
Cc1ccc(N2C(=S)SC3CS(=O)(=O)CC32)cc1 (stereo not given) | 38* | 10
CCC(=O)NC(=S)Nc1ccccc1C(=O)NC1CCCCC1 | 12 | 18
COc1ccc(CCN(C)CCCN2CC(c3ccccc3)CC2=O)cc1OC (stereo not given) | 42* | 4
Cc1ccc(C)c(N2CCN(C(=O)Cc3ccc(-n4c(=O)[nH]c5ccsc5c4=O)cc3)CC2)c1 | 39* | 6
CC12C(=O)N(c3ccc(OC(=O)c4ccco4)cc3)C(=O)C1C1c3ccccc3C2c2ccccc21 (stereo not given) | -8 | -1
OCC[C@H]1C[C@@H](O)[C@H](O)[C@@]2(Cc3ccccc3CO2)O1 | 8 | nt
CN(CC(=O)Nc1ccc2c(c1)CCC2)CC(=O)Nc1ccccc1Br | 39* | 6
C/C(CS(=O)(=O)c1ccccc1)=N\O | nt | 11
CCOc1ccccc1/C=N/NC(=O)CNC(=O)c1cccs1 | -13 | 14
Cc1ccc(S(=O)(=O)c2c(C(=O)c3ccccc3)cnc3cc4c(cc23)OCCO4)cc1 | -15 | -10
O=C(NCc1ccc(F)cc1)C1CCN(S(=O)(=O)N2CCCC2)CC1 | -9 | 14
Cc1ccc(C)c(-n2[nH]c3c4c(ccc3c2=O)C(=O)c2ccccc2C4=O)c1 | nt | 14
CCCc1cc(=O)[nH]c(SCC(=O)N2CCN(S(=O)(=O)c3ccc4ccccc4c3)CC2)n1 | 64* | 6
COc1ccc(C2CC(=O)N(CCCN(C)CCc3ccc(OC)c(OC)c3)C2)cc1 (stereo not given) | nt | 19
COCC(=O)Nc1ccc(Br)cc1C | 39* | 0
CCCNC(=O)c1nnsc1S(=O)(=O)c1ccc(Cl)cc1 | -2 | 34*
COCC1CCCCN1Cc1cn(-c2ccccc2)nc1-c1ccc2c(c1)OCO2 (stereo not given) | 23 | -8
Cc1ccc(CNC(=O)C2CCN(S(=O)(=O)N3CCCCC3)CC2)cc1 | 40* | 15
CC(=O)/C(N=Nc1c(C)n(C)n(-c2ccccc2)c1=O)=C(\C)O | -18 | -10
SMILES | Pf gamet viab | Calb biofilm kill
Cc1ccc(S(=O)(=O)N2[C@@H](c3cccc(Cl)c3)C(C(=O)O)=CC[C@H]2c2ccc(C(C)C)cc2)cc1 | -13 | nt
CCN(CC)C(=O)COc1ccc(S(=O)(=O)N2CCCC2)cc1 | -4 | nt
Nc1nc(NC(=O)c2ccccc2)nn1-c1ccccc1 | 58* | 13
COc1ccc(C(=O)Nc2nc(N)n(-c3ccccc3)n2)cc1 | -14 | 19
CC(N=C1CC(C)(C)CC(=O)/C1=C(/O)CCCN1C(=O)c2ccccc2C1=O)C(=O)O (stereo not given) | 7 | 14
Cc1ccc(N2C(=O)N(c3ccc(C)cc3)C3CS(=O)(=O)CC32)cc1 (stereo not given) | 23 | 13
COc1ccc(-n2c(-c3ccc(Br)cc3)c[n+]3c2CCc2ccccc2-3)cc1 | nt | 25
O=C(O)c1ccc(N=c2oc3cc(O)ccc3cc2C(=O)NCc2ccccc2)cc1 | 42* | -4
CC1(C)CC(=O)C(N=Nc2cccc(S(=O)(=O)N3CCOCC3)c2)=C(O)C1 | -9 | 2
Cc1ccnc(NC(c2cccnc2)c2ccc3cccnc3c2O)c1 (stereo not given) | -3 | 18
Cc1ccccc1-n1nc(C)c2c(C(=O)NN)cc(-c3ccncc3)nc21 | -10 | 6
CCOC(=O)CC1CCCCN1Cc1cn(C)nc1-c1ccc2c(c1)OCCO2 (stereo not given) | 42* | 7
O=C(O)/C=C/C(=O)Nc1ccc(O)cc1 | -25 | 24
Cc1ccc(/C=N/NC(=O)c2c(C)nc3ccc(Cl)cn23)cc1 | -5 | nt
CC(C)C(=O)NC(=S)Nc1ccccc1C(=O)NC1CCCCC1 | 52* | 16
CCOC(=O)/C(N=Nc1c(C)n(C)n(-c2ccccc2)c1=O)=C(\C)O | 65* | 22
CC1CCN(S(=O)(=O)c2ccc(N=NC3=C(O)CC(C)(C)CC3=O)cc2)CC1 | 44* | 9
CC(C)CCNCC(=O)NC(c1ccccc1)c1ccccc1 | nt | 2
Cc1cccc(N2CCN(C(=O)Cc3ccc(-n4c(=O)[nH]c5ccsc5c4=O)cc3)CC2)c1C | -21 | 23
COc1ccc2cc(C(=O)NCc3ccccc3)c(=Nc3ccc(C(=O)O)cc3)oc2c1 | nt | 9
